Test results as given in ChEMBL document CHEMBL1150856, “Trypanocidal withanolides and withanolide glycosides from Dunalia brachyacantha” (2001).
Activity calls are given as the source filed them. The rule behind the calls is not given here.

Assays:
Leishmania amazonensis [1] = test: Antiparasitic activity against Leishmania amazonensis IFLA/BR/67/PH8 at 10 ug/mL after 72 hrs; type: functional
Outline: (§1)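 Promastigotes at 50 000 parasites/mL, 27 °C, 72 h, with compound at final 50, 25, 10, 1 and 0.1 μg/mL. Compound dissolved in medium plus DMSO (final DMSO under 0.1%) and filter-sterilised (0.22 μm). Triplicate wells. Activity was judged by inverted phase-contrast microscopy of a culture drop against untreated and pentamidine controls.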

Leishmania braziliensis [2] = test: Antiparasitic activity against Leishmania braziliensis MHOM/BR/75/M2903 at 10 ug/mL after 72 hrs; type: functional; outline: as §1
Leishmania donovani [3] = test: Antiparasitic activity against Leishmania donovani MHOM/IN/83/HS70 at 10 ug/mL after 72 hrs; type: functional; outline: as §1
Trypanosoma cruzi [4] = test: Antiparasitic activity against Trypanosoma cruzi Tulahuen epimastigotes at 10 ug/mL after 48 hrs; type: functional
Outline: (§2)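 Epimastigotes in LIT medium with 10% fetal calf serum, inoculum 10⁶ cells/mL, 28 °C. Samples were dissolved in DMSO and medium to final 50, 20, 10, 1 and 0.1 μg/mL (final DMSO under 0.5%). Triplicate. After 48 h, parasites were counted by haemocytometer and compared with untreated and pentamidine controls.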

Leishmania amazonensis [5] = test: Antiparasitic activity against Leishmania amazonensis IFLA/BR/67/PH8 at 50 ug/mL after 72 hrs; type: functional, organism-based; outline: as §1
Leishmania braziliensis [6] = test: Antiparasitic activity against Leishmania braziliensis MHOM/BR/75/M2903 at 50 ug/mL after 72 hrs; type: functional, organism-based; outline: as §1
Leishmania donovani [7] = test: Antiparasitic activity against Leishmania donovani MHOM/IN/83/HS70 at 50 ug/mL after 72 hrs; type: functional, organism-based; outline: as §1
Trypanosoma cruzi [8] = test: Antiparasitic activity against Trypanosoma cruzi Tulahuen epimastigotes at 50 ug/mL after 48 hrs; type: functional; outline: as §2
Leishmania amazonensis [9] = test: Antiparasitic activity against Leishmania amazonensis IFLA/BR/67/PH8 at 25 ug/mL after 72 hrs; type: functional, organism-based; outline: as §1
Leishmania braziliensis [10] = test: Antiparasitic activity against Leishmania braziliensis MHOM/BR/75/M2903 at 25 ug/mL after 72 hrs; type: functional, organism-based; outline: as §1
Leishmania donovani [11] = test: Antiparasitic activity against Leishmania donovani MHOM/IN/83/HS70 at 25 ug/mL after 72 hrs; type: functional, organism-based; outline: as §1
Trypanosoma cruzi [12] = test: Antiparasitic activity against Trypanosoma cruzi Tulahuen epimastigotes at 25 ug/mL after 48 hrs; type: functional
Shigella flexneri [13] = test: Antibacterial activity against Shigella flexneri […] at 0.0625 mg/mL after 18 hrs; type: functional, organism-based
Staphylococcus aureus [14] = test: Antibacterial activity against Staphylococcus aureus ATCC 25923/6538 at 0.0625 mg/mL after 18 hrs; type: functional, organism-based
Escherichia coli = test: Antibacterial activity against Escherichia coli ATCC 8739 at 0.0312 mg/mL after 18 hrs; type: functional, organism-based
Shigella flexneri [15] = test: Antibacterial activity against Shigella flexneri […] at 0.0312 mg/mL after 18 hrs; type: functional, organism-based
Staphylococcus aureus [16] = test: Antibacterial activity against Staphylococcus aureus ATCC 25923/6538 at 0.0312 mg/mL after 18 hrs; type: functional, organism-based
Bacillus subtilis = test: Antibacterial activity against Bacillus subtilis ATCC 6633 at 0.0312 mg/mL after 18 hrs; type: functional, organism-based
Leishmania amazonensis [17] = test: Antiparasitic activity against Leishmania amazonensis IFLA/BR/67/PH8 at 1 ug/mL after 72 hrs; type: functional; outline: as §1
Leishmania braziliensis [18] = test: Antiparasitic activity against Leishmania braziliensis MHOM/BR/75/M2903 at 1 ug/mL after 72 hrs; type: functional; outline: as §1
Leishmania donovani [19] = test: Antiparasitic activity against Leishmania donovani MHOM/IN/83/HS70 at 1 ug/mL after 72 hrs; type: functional; outline: as §1
Trypanosoma cruzi [20] = test: Antiparasitic activity against Trypanosoma cruzi Tulahuen epimastigotes at 1 ug/mL after 48 hrs; type: functional; outline: as §2
Leishmania amazonensis [21] = test: Antiparasitic activity against Leishmania amazonensis IFLA/BR/67/PH8 at 0.1 ug/mL after 72 hrs; type: functional; outline: as §1
Leishmania braziliensis [22] = test: Antiparasitic activity against Leishmania braziliensis MHOM/BR/75/M2903 at 0.1 ug/mL after 72 hrs; type: functional; outline: as §1
Leishmania donovani [23] = test: Antiparasitic activity against Leishmania donovani MHOM/IN/83/HS70 at 0.1 ug/mL after 72 hrs; type: functional; outline: as §1
Trypanosoma cruzi [24] = test: Antiparasitic activity against Trypanosoma cruzi Tulahuen epimastigotes at 0.1 ug/mL after 48 hrs; type: functional; outline: as §2

SMILES | Activity (Leishmania amazonensis [1]) | Activity (Leishmania braziliensis [2]) | Activity (Leishmania donovani [3]) | Activity (Trypanosoma cruzi [4]) | Activity (Leishmania amazonensis [5]) | Activity (Leishmania braziliensis [6]) | Activity (Leishmania donovani [7]) | Activity (Trypanosoma cruzi [8]) | Activity (Leishmania amazonensis [9]) | Activity (Leishmania braziliensis [10]) | Activity (Leishmania donovani [11]) | Activity (Trypanosoma cruzi [12]) | other results
N=C(N)c1ccc(OCCCCCOc2ccc(C(=N)N)cc2)cc1 | Active | Active | Active | Active |  |  |  |  |  |  |  |  | 
CC(=O)OC[C@]12CC[C@H]3[C@@H](C[C@H]4O[C@]45[C@@H](O)C=CC(=O)[C@]35C)[C@@H]1CC[C@@H]2[C@@](C)(O)[C@H]1CC(C)=C(C)C(=O)O1 | 75% | 50% | 75% | 0% | Active | Active | Active | 50% | Active | Active | Active | 0% | 
CC(=O)OC[C@]12CC[C@H]3[C@@H](CC=C4[C@@H](O)C=CC(=O)[C@@]43C)[C@@H]1CC[C@@H]2[C@@](C)(O)[C@H]1CC(C)=C(C)C(=O)O1 | Active | Active | Active | 75% | Active | Active | Active | Active | Active | Active | Active | Active | Activity (Shigella flexneri [13]): inactive; Activity (Staphylococcus aureus [14]): inactive; Activity (Escherichia coli): inactive; Activity (Shigella flexneri [15]): inactive; Activity (Staphylococcus aureus [16]): inactive; Activity (Bacillus subtilis): inactive; Activity (Leishmania amazonensis [17]): 75%; Activity (Leishmania braziliensis [18]): 50%; Activity (Leishmania donovani [19]): 75%; Activity (Trypanosoma cruzi [20]): 0%; Activity (Leishmania amazonensis [21]): 0%; Activity (Leishmania braziliensis [22]): 0%; Activity (Leishmania donovani [23]): 0%; Activity (Trypanosoma cruzi [24]): 0%
